Calls of active or inactive are those of the source. No cut-off for these calls is given here.
How the values were obtained:
Adrenergic receptor beta [1] = molecular target: T1, Adrenergic receptor beta (Homo sapiens, UniProt P08588+P07550+P13945); assay: In vitro blocking of beta adrenergic receptor in guinea pig trachea; type: tissue-based, Cavia porcellus; details: target entry is the homologue from another species
Canis familiaris [2] = organism: Canis familiaris; assay: Time taken for 80% recovery at a dose of 209 microg (3-h infusion period); type: functional, organism-based; details: Canis lupus familiaris
[3] = T1/2 in canine blood; type: ADME, […], Canis lupus familiaris; details: dog
Summary of the method: (§1)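 1 mL of solution containing 50 µg of compound was added to 1 mL of dog or human whole blood, or to 1 mL of 33% (w/v) canine liver homogenate. They were assayed by HPLC on a phenyl column with 60% acetonitrile/40% 0.05 M sodium phosphate (pH 6.6) and UV detection. Half-life was read graphically from concentration versus time.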

[4] = t1/2 in canine liver; type: ADME, Canis lupus familiaris; details: dog
[5] = Time in which 1/2 of the initial amount disappeared in human blood.; type: ADME, organism-based; summary of the method: as §1
[6] = Selectivity determined by expression 10[pA2(atria) - pA2 (trachea)] in guinea pig; type: functional, Cavia porcellus
Adrenergic receptor beta [7] = molecular target: T1, Adrenergic receptor beta; assay: In Vitro inhibition of the beta adrenergic receptor in guinea pig atria; type: tissue-based, Cavia porcellus; details: target entry is the homologue from another species
Canis familiaris [8] = organism: Canis familiaris; assay: Time taken for 80% recovery at a dose of 226 microg (3-h infusion period); type: functional, organism-based; details: Canis lupus familiaris
[9] = Stability at pH 7.4 and 37 degree Celsius (after 18 h); type: physicochemical; details: buffer
Summary of the method: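 Chemical stability was tested in pH 7.4 buffer at 37 °C. The percentage of parent compound remaining after 18 h of incubation was recorded.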

Canis familiaris [10] = organism: Canis familiaris; assay: Time taken for 80% recovery at a dose of 18 microg (3-h infusion period); type: functional, organism-based; details: Canis lupus familiaris
Canis familiaris [11] = organism: Canis familiaris; assay: Time taken for 80% recovery at a dose of 59 microg (3-h infusion period); type: functional, organism-based; details: Canis lupus familiaris
Summary of the method: (§2)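 After the infusion ended, the time to 80% recovery of the blockade was recorded as duration of action. The listed dose is the average amount infused per minute over the 3-h period, in µg/(kg min).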

Canis familiaris [12] = organism: Canis familiaris; assay: Time taken for 80% recovery at a dose of 25 microg (3-h infusion period); type: functional, organism-based; details: Canis lupus familiaris
Canis familiaris [13] = organism: Canis familiaris; assay: Time taken for 80% recovery at a dose of 7 microg (3-h infusion period); type: functional, organism-based; details: Canis lupus familiaris; summary of the method: as §2
Canis familiaris [14] = organism: Canis familiaris; assay: Percent inhibition of isoproterenol induced tachycardia at a dose of 7 microg (3-h infusion period); type: functional, Canis lupus familiaris

SMILES	pA2 (Adrenergic receptor beta [1])	half-life [3] [min]	Selectivity [6]	pA2 (Adrenergic receptor beta [7])	further results
COc1ccc(C(=O)OCC(O)CNC(C)C)cc1 (configuration not stated)	6.3	150	-2	6	Recovery time (Canis familiaris [2]): > 60 min; half-life [4]: 37 min; half-life [5]: 55 min
C=CCOc1cccc(C(=O)OCC(O)CNC(C)C)c1 (configuration not stated)	6.8	–	1	6.8	–
Cc1cc([N+](=O)[O-])ccc1C(=O)OCC(O)CNC(C)(C)C (configuration not stated)	7.3	–	-5	6.6	–
COc1ccccc1COC(=O)C(O)CNCCc1ccc(OC)c(OC)c1 (configuration not stated)	5	–	–	–	pA2 (Adrenergic receptor beta [7]; Cavia porcellus): inactive
C=CCOc1ccc(C(=O)OCC(O)CNC(C)(C)C)cc1 (configuration not stated)	–	–	–	6	–
CC(C)(C)NCC(O)COC(=O)Cc1ccccc1 (configuration not stated)	–	16	–	5.6	half-life [5]: 6.3 min
CNCC(O)COC(=O)c1ccc2c(c1)OCO2 (configuration not stated)	–	–	–	5.3	–
O=C(Cc1ccccc1)NCCNCC(O)COC(=O)c1ccccc1F (configuration not stated)	–	–	–	< 6	–
COc1ccc(CCNCC(O)COC(=O)c2ccccc2C)cc1OC (configuration not stated)	6.8	–	2	7	Recovery time (Canis familiaris [8]): > 60 min; remaining at 18 h [9]: 94%
Cc1cccc(C(=O)OCC(O)CNC(C)C)c1 (configuration not stated)	7.3	–	-3	6.8	–
CC(C)(C)NCC(O)COC(=O)c1ccccc1Cl (configuration not stated)	–	31	–	–	Recovery time (Canis familiaris [10]): > 35 min; half-life [4]: 72 min; half-life [5]: 6 min; remaining at 18 h [9]: 98%
CC(C)(C)NCC(O)COC(=O)c1cccc(OCc2ccccc2)c1 (configuration not stated)	–	> 180	–	–	half-life [4]: > 180 min
COc1ccc(CCNCC(O)COC(=O)c2ccc(F)cc2)cc1OC (configuration not stated)	6.7	–	2	7	Recovery time (Canis familiaris [11]): > 60 min
CNC(=O)NCC(C)(C)NCC(O)COC(=O)c1ccccc1F (configuration not stated)	8.1	12	-39	6.5	half-life [4]: 5 min
CC(C)(C)NCC(O)COC(=O)c1ccc(OCc2ccccc2)cc1 (configuration not stated)	–	–	–	6.2	–
CC(C)(C)NCC(O)COC(=O)C1c2ccccc2-c2ccccc21 (configuration not stated)	–	–	–	< 6	–

SMILES	pA2 (Adrenergic receptor beta [1])	half-life [3] [min]	Selectivity [6]	pA2 (Adrenergic receptor beta [7])	further results
Cc1ccccc1OCC(O)CNC(C)C (configuration not stated)	8.2	–	3	8.6	–
CC(C)NCC(O)COC(=O)c1ccc(O)cc1 (configuration not stated)	7.2	–	-2.5	6.8	Recovery time (Canis familiaris [12]): > 45 min
CC(C)(C)NCC(O)COC(=O)CCc1ccccc1 (configuration not stated)	–	< 2.5	–	< 6	half-life [5]: 71 min
CC(=O)Nc1cccc(C(=O)OCC(O)CNC(C)C)c1 (configuration not stated)	6.4	–	-2	6.1	–
Cc1cccc(C(=O)OCC(O)CNC(C)(C)C)c1 (configuration not stated)	7.3	–	-2	7	–
CC(C)(C)NCC(O)COC(=O)CCCc1ccccc1 (configuration not stated)	–	–	–	5.3	–
COc1ccc(CCNCC(O)C(=O)Oc2ccccc2C)cc1OC (configuration not stated)	–	–	–	5.9	–
COCCOC(=O)NCC(C)(C)NCC(O)COC(=O)c1ccccc1F (configuration not stated)	7.7	–	1	7.7	–
Cc1cc(N)ccc1C(=O)OCC(O)CNC(C)(C)C (configuration not stated)	8.4	–	-4	7.8	–
Cc1ccc(C(=O)OCC(O)CNC(C)C)cc1 (configuration not stated)	6.8	67	1	6.8	half-life [4]: 10.4 min; half-life [5]: 6 min
CC(C)(C)NCC(O)COC(=O)c1ccc([N+](=O)[O-])cc1 (configuration not stated)	–	> 180	–	6.1	half-life [4]: > 180 min; half-life [5]: 5.5 min
CN(C)S(=O)(=O)NCC(C)(C)NCC(O)COC(=O)c1ccccc1F (configuration not stated)	7.5	–	1	7.4	–
COc1ccc(CCNCC(O)COC(=O)c2cccc(F)c2)cc1OC (configuration not stated)	6.2	–	2	6.4	–
CC(C)(C)NCC(O)COC(=O)c1cccc(O)c1 (configuration not stated)	7.6	119	-2	7.4	Recovery time (Canis familiaris [13]): 25 min; half-life [4]: 62 min; Inhibition (Canis familiaris [14]): 56%
CC(C)(C)NCC(O)COC(=O)C(c1ccccc1)c1ccccc1 (configuration not stated)	–	> 180	–	< 5.5	half-life [5]: 120 min
